MPTP block: blocks calcium-induced mitochondrial swelling; isolated mouse mitochondria, Ca2+ swelling absorbance, 30 min; inhibition, % at 10 µM; 360,000 tested, 1.4% active;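 active means inhibition of 50% or more, scaled per plate between neutral and stimulator controls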;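 further: 0% = DMSO wells given calcium and 100% = 1 mM EGTA wells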
procasp7 counter: counter-screen: procaspase-7 (human) activation; recombinant procaspase-7, Ac-DEVD-pNA absorbance 405 nm; D23A/D198A/D206A triple mutant, cannot self-cleave; scale: DMSO 0, 5 µM enzyme 100; activation, % at 8.5 µM; 330,000 tested, 0.093% active;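 active means percent activation above the screen-wide mean plus 3 SD, cut at about 25% in these data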
Target sequence (P55210 whole entry D23A/D198A/D206A): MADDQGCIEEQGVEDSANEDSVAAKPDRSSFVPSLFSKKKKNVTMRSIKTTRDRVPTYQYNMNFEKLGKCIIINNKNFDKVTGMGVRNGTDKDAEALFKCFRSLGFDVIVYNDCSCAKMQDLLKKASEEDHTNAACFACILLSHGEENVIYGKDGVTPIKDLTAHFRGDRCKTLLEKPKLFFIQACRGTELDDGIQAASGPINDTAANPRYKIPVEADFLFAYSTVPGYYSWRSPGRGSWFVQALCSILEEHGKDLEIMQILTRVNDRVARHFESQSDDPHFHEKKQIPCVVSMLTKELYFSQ
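Assay system: Uncleavable procaspase-7 mutant enzyme; Input: 2 µM procaspase-7 mutant as dispensed; Also added: DEVD-pNA substrate; Medium: Zinc-free HEPES pH 7.4 with 300 mM NaCl, 0.01% Triton X-100; Timing: 1 h compound preincubation, 2 h substrate cleavage, 25 °C; Measured by: Epi-absorbance of released pNA at 405 nm, two timepoints.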
GRIN3A LBD mod: modulators (binders) of human NR3A ligand-binding domain; NR3A LBD differential scanning fluorimetry, Tm shift; 0% = protein alone, 100% = glycine-bound protein; Tm shift relative to glycine control, % at 25 µM; 340,000 tested, 2.5% active;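 active means melting temperature shift of at least 10% of the positive control shift, at one fixed dose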
proCasp3 act: activates human procaspase-3; activation, % at 8.5 µM; 330,000 tested, 0.11% active; recombinant procaspase-3 D3A, Ac-DEVD-pNA absorbance 405 nm; P42574;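 active means activation above the mean of all tested compounds plus 3 SD, cut at about 21% in these data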;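 further: 0% = DMSO alone and 100% = DMSO wells spiked with extra 5 µM PC-3 D3A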
Target sequence (P42574 whole entry D9A/D28A/D175A): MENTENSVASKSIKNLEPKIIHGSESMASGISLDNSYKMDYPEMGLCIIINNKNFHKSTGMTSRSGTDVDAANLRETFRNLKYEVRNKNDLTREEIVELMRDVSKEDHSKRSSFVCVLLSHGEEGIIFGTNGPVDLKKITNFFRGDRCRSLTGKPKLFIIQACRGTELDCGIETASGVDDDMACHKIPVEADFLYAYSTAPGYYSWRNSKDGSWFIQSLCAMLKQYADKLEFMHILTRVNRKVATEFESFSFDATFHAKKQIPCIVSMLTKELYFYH
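Evaluation: percent activation relative to control range; Material: Procaspase-3 D3A mutant, all three cleavage aspartates alanine; Compound: single dose, 8.5 µM nominal compound, 0.8% DMSO; Replication: one well per compound; Signal: absorbance at 405 nm, 0 and 120 min; Schedule: 1 h preincubation plus 2 h reaction at 25 °C.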
aDG glyco act: increases alpha dystroglycan glycosylation. AID 624168. 360,000 tested, 0.22% active. activation, % at 10 µM. Pro5-aDG cells, alpha-DG glycosylation AlphaScreen (IIH6); 0% Pro5, 100% B10-LARGE cell signal;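 active means activation of at least 8% versus controls, or a plate z-score of at least 8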;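 further: Pro5 are CHO cells carrying HIG-tagged alpha-DG that lacks glycosylation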
Numbers without * were called inactive; . = not tested or not shown. Hits are enriched below; roughly 3.7% of the tested compounds scored in any of these assays.

SMILES | MPTP block | procasp7 counter | GRIN3A LBD mod | proCasp3 act | aDG glyco act
CCOc1ccc(CCN2C(=S)N([C@@H](Cc3ccc(O)cc3)CN3CCC[C@@H]3CN3C(=S)NC[C@@H]3Cc3ccc(O)cc3)C[C@@H]2Cc2ccc(O)cc2)cc1 | -1 | . | . | . | 0
O=C(Nc1ccccc1C(=O)OCC(=O)c1c[nH]c2ccccc12)c1ccco1 | -18 | 5 | 26* | -5 | 1
CCCOc1ccc(F)cc1-c1cc(C(=O)NCc2ccccc2OC)[nH]n1 | 0 | . | . | . | 1
Cc1cccnc1NC(=S)Nc1ncccc1C | 0 | -10 | -1 | 1 | 0
COc1cc(NC(=O)COC(=O)[C@@H]2CCCN2S(=O)(=O)c2ccc(Cl)cc2)cc(OC)c1OC | 0 | 23 | 11* | -1 | 0
O=C(COC(=O)C1CCN(S(=O)(=O)c2ccc(Cl)c(C(F)(F)F)c2)CC1)NCC1CCCO1 (stereo unspecified) | 0 | . | . | . | 0
CC(C)(O)C(=O)NNC(=S)Nc1cccc(C(F)(F)F)c1 | -2 | -9 | -2 | -7 | 0
Cc1cc(Cl)ccc1NC(=S)N1CCOCC1 | 0 | -3 | -5 | -8 | 0
O=C(O)c1cccc2c1C(=O)c1ccc(-c3ccc(F)cc3OCc3ccccc3)cc1S2(=O)=O | 2 | 2 | 13* | -4 | 0
Cc1cc(C)n2nc(C(=O)NCc3ccccc3)nc2n1 | 0 | -1 | 24* | -1 | 0
COc1cc(NS(=O)(=O)c2ccc(F)cc2)c(C(=O)O)cc1OC | 1 | -18 | 12* | -2 | 3
Cc1ccc(/C=C2\SC(=S)N(CCC(=O)N3CCCCC3)C2=O)cc1 | 1 | -3 | -4 | -1 | 0
O=C(O)CN1C(=O)/C(=C\C(Br)=C\c2ccccc2)SC1=S | 3 | -4 | 13* | -22 | 0
CCOC(=O)Nc1ccc2c(CN(C)Cc3ccc(F)cc3)cc(=O)oc2c1 | 1 | 1 | 14* | 5 | 0
CN(C(=O)COC(=O)c1ccccc1SCC(=O)N1CCCC1)C1(C#N)CCCCC1 | -2 | -11 | 1 | 8 | 0
Nc1ccc2c(c1)C(=O)c1cc([N+](=O)[O-])ccc1-2 | 3 | . | 25* | . | 0
CC(C)Oc1cccc(C(=O)NC(=S)Nc2ccccc2N2CCOCC2)c1 | -1 | 1 | 20* | -3 | 0
O=C(Nc1ccc2c(c1)OCO2)c1ccc2c(c1)OCO2 | -1 | -2 | -8 | 4 | 0
COc1ccc(S(=O)(=O)N2CCCCC2)cc1NC(=O)COC(=O)c1ccco1 | -1 | 12 | 4 | 4 | 0
O=C(Nc1ccccc1)c1cc(C2CCCN(C(=O)c3cccs3)C2)on1 (stereo unspecified) | 0 | . | . | . | 0
O=C(CSc1nc2ccccc2[nH]1)Nc1nc(-c2ccc(Br)cc2)cs1 | 24 | 7 | 35* | 6 | 0
CCOc1ccc(NS(=O)(=O)c2ccc(C(=O)N3CCC3)cc2)cc1 | 0 | 7 | 2 | -8 | 0
CC(=O)c1ccc(OC(=O)CCc2ccccc2)cc1 | -1 | -1 | 4 | -7 | 0
CCOc1cc(/C=C(/C#N)C(=O)Nc2ccc(O)cc2)cc(Br)c1O | 0 | 4 | 13* | -2 | -1
COc1ccc(/C=N/NC(=O)c2ccc3nc[nH]c3c2)cc1 | 0 | 3 | 15* | -7 | 0
SMILES | MPTP block | procasp7 counter | GRIN3A LBD mod | proCasp3 act | aDG glyco act
CC(C)(C)C(=O)CN1CCN(S(=O)(=O)c2ccc(F)cc2)CC1 | -2 | 8 | 12* | 3 | 0
C=CCn1c(SCC(=O)Nc2ccc(O)cc2)nc2sc(CC)cc2c1=O | 0 | -10 | 33* | 0 | 0
O=C(/C=C/c1ccccc1Cl)Nc1cccc(O)c1 | 8 | 6 | 30* | 3 | 1
Cc1ccc(NC(=O)Cn2c(O)c(N=NC(=O)c3cc([N+](=O)[O-])ccc3O)c3ccccc32)cc1 | . | 7 | . | -2 | .
COc1ccc(NC(=O)C2(C)CCN2CCc2ccccc2)cc1OC (stereo unspecified) | 0 | . | . | . | 0
O=C(Nc1ccc(-c2nc3cccnc3s2)cc1)c1ccco1 | 0 | 6 | 12* | -10 | 0
CN(c1ccccc1)S(=O)(=O)c1cccc(C(=O)NCC(c2cccs2)N2CCOCC2)c1 (stereo unspecified) | 1 | . | . | . | 0
Cc1nc2ccc(C(=O)Nc3cccc(OCC(=O)N(C)C)c3)cn2c1N(C)CC1CCCCC1 | 0 | . | . | . | 0
Cn1c(NCc2cccnc2)nc2cc(-c3cccc(C(=O)NCCO)c3)sc2c1=O | 1 | . | . | . | 0
O=C(Nc1nc2ccc3ccccc3c2s1)c1ccc(N2CCCCC2)c([N+](=O)[O-])c1 | 0 | 5 | 19* | 8 | 0
COc1cc(C(=O)Nc2ccccc2N2CCOCC2)ccc1OCc1c(C)noc1C | 0 | 5 | 12* | 11 | 0
COc1ccccc1-c1cn[nH]c1-c1ccc(OCc2ccccc2)cc1O | 6 | 0 | 7 | 7 | 0
Cc1ccc(OCCCC(=O)Nc2ccc(S(=O)(=O)N3CCOCC3)cc2)cc1 | 2 | 10 | 28* | -5 | 0
O=C(COC(=O)c1cccc(NS(=O)(=O)c2ccc(F)c(F)c2)c1)NC(=O)NC1CCCCC1 | 11 | 1 | 23* | 2 | 0
CCc1cccc(CC)c1NC(=O)NC1CCCCC1 | -1 | 3 | 13* | 3 | 0
O=C(CN1CCCC1c1cccs1)Nc1cc(S(=O)(=O)N2CCCCC2)ccc1Cl (stereo unspecified) | -1 | . | -3 | . | 1
CN1CCN(C(=O)c2cccc3c(-c4ccc(F)c(F)c4)coc23)CC1 | 0 | . | . | . | 0
NC(CCc1ccccc1)c1csc(Nc2nccc(C(F)(F)F)n2)n1 (stereo unspecified) | 1 | . | . | . | 0
CC(C)c1cccc(C(C)C)c1OC(=O)[C@H]1OC(C(C)(C)C)=C[C@@H]1c1ccccc1 | 1 | 0 | 16* | 8 | 0
COc1ccc([C@H]2Oc3cc(O)cc(O)c3C(=O)C2[C@@H]2C(=O)c3c(O)cc(O)cc3O[C@@H]2c2ccc(OC)cc2)cc1 (stereo partly specified) | . | 3 | 28* | 13 | .
